According to ChEMBL document CHEMBL5032502, “Syntheses, Biological Evaluations, and Mechanistic Studies of Benzo[c][1,2,5]oxadiazole Derivatives as Potent PD-L1 Inhibitors with In Vivo Antitumor Activity” (J Med Chem, 2021):
pEC50, pIC50: −log10 of the molar value. Calls of active or inactive are those of the source. The calls are words filed in the database; no cut-off is given here.

Assays:
[1] = tested on: Jurkat; experiment: Cytotoxicity against human Jurkat cells expressing PD-1/NFAT/Luc assessed as inhibition of cell viability at 0.1 to 10 uM incubated for 24 hrs by CCK8 assay; assay type: functional, cell-based; details: dose 0.1-10 µM
Procedure, shortened: (§1)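 PD-1⁺/NFAT-luc/Jurkat cells seeded at 20 000 per well, treated with compound in medium with 1% final DMSO for 24 h. CCK8 added for 4 h, then absorbance read.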

[2] = tested on: MC-38; experiment: Cytotoxicity against mouse MC38 cells assessed as inhibition of cell viability at 0.1 to 10 uM incubated for 24 hrs by MTT assay; assay type: functional, cell-based; details: dose 0.1-10 µM
Procedure, shortened: (§2)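 PD-L1⁺/aAPC/CHO-K1 cells (2000/well) or MC38 cells (5000/well) allowed to adhere for 12 h, then exposed to compound in medium with 1% final DMSO for 24 h. MTT added for 4 h, medium replaced with DMSO, absorbance read.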

[3] = tested on: CHO-K1; experiment: Cytotoxicity against CHO-K1 cells expressing PD-L1/aAPC assessed as inhibition of cell viability at 0.1 to 10 uM incubated for 24 hrs by MTT assay; assay type: functional, cell-based; details: Cricetulus griseus, dose 0.1-10 µM; procedure, shortened: as §2
[4] = molecular target: T1, Programmed cell death protein 1/Programmed cell death 1 ligand 1 (Homo sapiens, UniProt Q9NZQ7); experiment: Inhibition of human PD-1/PD-L1 interaction assessed as blockade activity incubated for 15 mins by HTRF assay; assay type: protein-complex assay
Procedure, shortened: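 Tag1-PD-L1 and Tag2-PD-1 proteins preincubated with compound (0.1 nM to 10 μM, triplicate) 15 min at room temperature, then anti-Tag1-Eu³⁺/anti-Tag2-XL665 added for 2 h at room temperature. Excitation 337 nm, emission 665 and […]. Signal taken as 665/615 ratio ×10 000; IC50 fitted from inhibition rates.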

[5] = molecular target: T1, Programmed cell death protein 1/Programmed cell death 1 ligand 1; experiment: Inhibition of human PD-1/PD-L1 interaction in human Jurkat cells expressing PD-1/NFAT/Luc cocultured with CHO-K1 cells expressing PD-L1/aAPC assessed as Jurkat T-lymphocyte activation measured after 6 hrs by luciferase reporter gene based luminescence assay; assay type: cell-based
[6] = tested on: Jurkat; experiment: Cytotoxicity against human Jurkat cells expressing PD-1/NFAT/Luc assessed as inhibition of cell viability at 10 uM incubated for 24 hrs by CCK8 assay; assay type: functional, cell-based; procedure, shortened: as §1
[7] = tested on: MC-38; experiment: Cytotoxicity against mouse MC38 cells assessed as inhibition of cell viability at 10 uM incubated for 24 hrs by MTT assay; assay type: functional, cell-based; procedure, shortened: as §2
[8] = molecular target: Programmed cell death protein 1/Programmed cell death 1 ligand 1 (Homo sapiens) (UniProt Q15116+Q9NZQ7); details: Jurkat, time 6.0 hrs
[9] = tested on: CHO-K1; experiment: Cytotoxicity against CHO-K1 cells expressing PD-L1/aAPC assessed as inhibition of cell viability at 10 uM incubated for 24 hrs by MTT assay; assay type: functional, cell-based; details: Cricetulus griseus; procedure, shortened: as §2

T1 sequence (Q15116 whole entry): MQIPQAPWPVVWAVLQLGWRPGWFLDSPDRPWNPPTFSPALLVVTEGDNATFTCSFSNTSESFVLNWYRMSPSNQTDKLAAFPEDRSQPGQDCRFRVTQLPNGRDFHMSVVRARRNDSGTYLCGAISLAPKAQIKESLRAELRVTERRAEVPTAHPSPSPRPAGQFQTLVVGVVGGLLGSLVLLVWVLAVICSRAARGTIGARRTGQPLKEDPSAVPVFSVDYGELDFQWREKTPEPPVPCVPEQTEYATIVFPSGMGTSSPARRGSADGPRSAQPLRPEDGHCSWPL
T1 sequence (Q9NZQ7 whole entry): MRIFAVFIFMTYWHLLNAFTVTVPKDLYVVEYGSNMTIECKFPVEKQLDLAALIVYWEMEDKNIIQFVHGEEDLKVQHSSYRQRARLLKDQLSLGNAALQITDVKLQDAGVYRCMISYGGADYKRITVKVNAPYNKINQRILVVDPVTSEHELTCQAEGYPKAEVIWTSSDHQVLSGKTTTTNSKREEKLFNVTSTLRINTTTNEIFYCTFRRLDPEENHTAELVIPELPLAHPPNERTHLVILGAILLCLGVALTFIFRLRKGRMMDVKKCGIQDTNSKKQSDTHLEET

O=C(O)[C@@H](CO)NCc1cc(Cl)c(OCc2cccc(-c3cccc(F)c3)c2Cl)cc1OCc1ccc2nonc2c1
Activity [1]: inactive | Activity [2]: inactive | Activity [3]: inactive | pIC50 [4]: 8.19

Cc1c(COc2ccc(CN[C@H](CO)C(=O)O)c(OCc3ccc4nonc4c3)c2)cccc1-c1ccccc1
pIC50 [4]: 7.47

O=C(O)[C@@H](CO)NCc1cc(Cl)c(OCc2cccc(-c3cccc(F)c3F)c2Cl)cc1OCc1ccc2nonc2c1
pIC50 [4]: 6.79

O=C(O)[C@@H](CO)NCc1cc(F)c(OCc2cccc(-c3ccccc3)c2Br)cc1OCc1ccc2nonc2c1
Activity [1]: inactive | Activity [2]: inactive | Activity [3]: inactive | pIC50 [4]: 8.11

O=C1CC[C@@H](CNCc2cc(Cl)c(OCc3cccc(-c4ccccc4)c3Cl)cc2OCc2ccc3nonc3c2)N1
pIC50 [4]: 7.67

O=C(O)[C@@H](CO)NCc1cc(Cl)c(OCc2cccc(-c3cccc(OCCCO)c3)c2Cl)cc1OCc1ccc2nonc2c1
pIC50 [4]: 7.22

O=C(O)CNCc1cc(Cl)c(OCc2cccc(-c3ccccc3)c2Br)cc1OCc1ccc2nonc2c1
pIC50 [4]: 7.47

CC(C)C[C@H](NCc1cc(Cl)c(OCc2cccc(-c3ccccc3)c2Cl)cc1OCc1ccc2nonc2c1)C(=O)N[C@H](CC(C)C)C(=O)O
pIC50 [4]: 5.80

Clc1cc(CNCCN2CCCCC2)c(OCc2ccc3nonc3c2)cc1OCc1cccc(-c2ccccc2)c1Cl
pIC50 [4]: 6.54

NS(=O)(=O)CCNCc1cc(Cl)c(OCc2cccc(-c3ccccc3)c2Br)cc1OCc1ccc2nonc2c1
pIC50 [4]: 6.47

Cc1c(COc2ccc(CN[C@H](CO)C(=O)O)c(OCc3cccc(C#N)c3)c2)cccc1-c1ccccc1
pEC50 [5]: 5.68 | Activity [6]: Active | Activity [7]: Active | RLU [8]: 1.83 | Activity [9]: Active | pIC50 [4]: 7.45

CC(C)(C)OC[C@@H](NCc1cc(Cl)c(OCc2cccc(-c3ccccc3)c2Cl)cc1OCc1ccc2nonc2c1)C(=O)N[C@H](CO)C(=O)O
pIC50 [4]: 6.41

O=C(O)[C@@H](CO)NCc1ccc(OCc2cccc(-c3ccccc3)c2C(F)(F)F)cc1OCc1ccc2nonc2c1
pIC50 [4]: 5.86

OC1CCN(Cc2cc(Cl)c(OCc3cccc(-c4ccccc4)c3Br)cc2OCc2ccc3nonc3c2)CC1
pIC50 [4]: 5.98

O=C(O)[C@@H](CO)NCc1cc(Cl)c(OCc2cccc(-c3cccc(OCCO)c3)c2Cl)cc1OCc1ccc2nonc2c1
pIC50 [4]: 6.99

O=C(O)[C@@H](CO)NCc1cc(Br)c(OCc2cccc(-c3ccccc3)c2Br)cc1OCc1ccc2nonc2c1
pIC50 [4]: 7.56

OC[C@@H](O)CNCc1cc(Cl)c(OCc2cccc(-c3ccccc3)c2Br)cc1OCc1ccc2nonc2c1
pIC50 [4]: 7.80

Cc1c(COc2cc(OCc3ccc4nonc4c3)c(CN[C@H](CO)C(=O)O)cc2Cl)cccc1-c1ccccc1
pIC50 [4]: 7.78

OCCNCc1cc(Cl)c(OCc2cccc(-c3ccccc3)c2Br)cc1OCc1ccc2nonc2c1
pIC50 [4]: 7.51

CS(=O)(=O)c1ccc(-c2cccc(COc3cc(OCc4ccc5nonc5c4)c(CN[C@H](CO)C(=O)O)cc3Cl)c2Cl)cc1
pIC50 [4]: < 6.00

O=C(O)[C@@H](CO)NCc1cc(Cl)c(OCc2cccc(-c3cccc(O)c3)c2Cl)cc1OCc1ccc2nonc2c1
pIC50 [4]: 7.23
